Data reported in ChEMBL document CHEMBL3112564, “Identification of clinically viable quinolinol inhibitors of botulinum neurotoxin A light chain” (J Med Chem, 2014).
≈ marks a conversion by molar mass, not a printed value.

Legend:
[1] = biological target: Botulinum neurotoxin type A (Clostridium botulinum, UniProt P0DPI0)
[2] = system: Liver microsome; experiment: Drug metabolism in human liver microsomes assessed as metabolic rate at 1 uM by reversed phase LC/MS analysis; type: ADME
Procedure, shortened: (§1)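 Liver microsomes were from humans (pooled from 10 male donors) or male Sprague–Dawley rats aged 8–10 weeks. Incubations used 0.125 mg/mL total protein and 1.0 μM drug at 37 °C, sampled at 0, 5, 15, 30 and 60 min. Parent-to-product transitions were read by reversed-phase LC with triple quadrupole MS, and % remaining was taken relative to time zero. t1/2 = −ln(2)/k, with k from log–linear regression.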

[3] = system: Plasma; experiment: Metabolic stability in Sprague-Dawley rat plasma assessed as compound remaining at 1 uM measured at 3 hrs by LC-MS/MS analysis; type: ADME, cell-free
Procedure, shortened: (§2)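 Compound at 1.0 μM was incubated in plasma at 37 °C and sampled at 0, 1, 3, 5 and 24 h. Proteins were precipitated with cold acetonitrile containing internal standard, and samples were analysed by LC–MS/MS for percent remaining. Half-life came from regression analysis.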

[4] = system: Plasma; experiment: Half life in Sprague-Dawley rat plasma at 1 uM by LC-MS/MS analysis; type: ADME, cell-free
Procedure, shortened: as §2

[5] = Aqueous solubility of the compound at pH 6.8 after 24 hrs by shake flask method; type: physicochemical; conditions: buffer, pH 6.8, 24 h
Procedure, shortened: (§3)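 Miniaturized shake-flask method: analyte at 1.0 mM in aqueous solution at pH 1.0 or 6.8, shaken gently (600 rpm) in a syringeless filter at room temperature for 24 h. Filtrate was collected after a further 30 min, diluted in 50:50 MeCN/water with 0.1% formic acid, and analysed by LC–MS/MS. Calibration range was 0.05–12.5 μM at pH 6.8 and 5.0–25000 μM at pH 1.0.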

[6] = Aqueous solubility of the compound at pH 1 after 24 hrs by shake flask method; type: physicochemical
Procedure, shortened: as §3

[7] = system: Liver microsome; experiment: Half life in human liver microsomes at 1 uM by reversed phase LC/MS analysis; type: ADME
Procedure, shortened: as §1

[8] = system: Liver microsome; experiment: Drug metabolism in Sprague-Dawley rat liver microsomes assessed as metabolic rate at 1 uM by reversed phase LC/MS analysis; type: ADME
Procedure, shortened: as §1

[9] = system: Plasma; experiment: Half life in human plasma at 1 uM by LC-MS/MS analysis; type: ADME, cell-free
Procedure, shortened: as §2

[10] = system: Liver microsome; experiment: Half life in Sprague-Dawley rat liver microsomes at 1 uM by reversed phase LC/MS analysis; type: ADME
Procedure, shortened: as §1

[11] = system: Plasma; experiment: Metabolic stability in human plasma assessed as compound remaining at 1 uM measured at 3 hrs by LC-MS/MS analysis; type: ADME, cell-free
Procedure, shortened: as §2

[12] = species on record: Homo sapiens; experiment: Half life in human; type: ADME, organism-based; conditions: in vivo
[13] = system: Serum; experiment: Drug uptake in serum of alzheimer patient at 250 to 750 mg, po; type: ADME, cell-free; conditions: human, read-out: Drug uptake

Sequence of Botulinum neurotoxin type A (P0DPI0 2-448 limits assumed): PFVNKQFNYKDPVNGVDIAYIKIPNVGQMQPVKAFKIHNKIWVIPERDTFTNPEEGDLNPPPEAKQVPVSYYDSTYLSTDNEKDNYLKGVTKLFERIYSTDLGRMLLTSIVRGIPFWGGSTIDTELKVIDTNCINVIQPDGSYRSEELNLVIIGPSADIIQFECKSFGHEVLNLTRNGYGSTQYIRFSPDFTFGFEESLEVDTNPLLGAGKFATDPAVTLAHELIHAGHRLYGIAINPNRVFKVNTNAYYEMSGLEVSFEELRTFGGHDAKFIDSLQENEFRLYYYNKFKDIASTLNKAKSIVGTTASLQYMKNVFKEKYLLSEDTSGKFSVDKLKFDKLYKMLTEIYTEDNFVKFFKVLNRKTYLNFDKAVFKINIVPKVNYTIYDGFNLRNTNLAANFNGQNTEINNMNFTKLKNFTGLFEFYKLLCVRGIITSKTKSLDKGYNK

Cc1cccc(NC(c2ccc(C)s2)c2ccc3ccc(C)nc3c2O)n1 (stereo unspecified)
IC50 [1]: > 100 µM

Cc1ccc(C(Nc2ccccn2)c2ccc3cccnc3c2O)cc1 (stereo unspecified)
IC50 [1]: 2.5 µM

CCCC(=O)NC(c1ccccc1Cl)c1ccc2cccnc2c1O (stereo unspecified)
IC50 [1]: > 100 µM

COc1cccc(C(NC(C)=O)c2ccc3cccnc3c2O)c1 (stereo unspecified)
IC50 [1]: > 100 µM

Oc1c(C(Nc2ccccn2)c2ccccc2)ccc2cccnc12 (stereo unspecified)
Drug metabolism [2]: 0.186 µM/min/mg
Stability [3]: 67.3%
t1/2 [4]: 13.5 h
solubility [5]: 0.078 µM (≈ 0.0255 µg/mL)
solubility thermodynamic at 24 h [6]: 1170 µM (≈ 384 µg/mL)
IC50 [1]: 2.2 µM
t1/2 [7]: 0.493 h
Drug metabolism [8]: 0.637 µM/min/mg
t1/2 [9]: 11.4 h
t1/2 [10]: 0.143 h

CC(C)Oc1c(C(Nc2ccccn2)c2ccccc2)ccc2cccnc12 (stereo unspecified)
IC50 [1]: > 100 µM

CC(C)C(=O)NC(c1ccccc1Cl)c1ccc2cccnc2c1O (stereo unspecified)
IC50 [1]: > 100 µM

O=C(NC(c1ccccc1Cl)c1ccc2cccnc2c1O)c1ccccc1 (stereo unspecified)
IC50 [1]: 0.8 µM

Cc1ccccc1C(Nc1ccccn1)c1ccc2cccnc2c1O (stereo unspecified)
IC50 [1]: 3.6 µM

Cc1ccc2ccc(C(Nc3ccccn3)c3ccccc3C)c(O)c2n1 (stereo unspecified)
IC50 [1]: 1.6 µM

Cc1cccc(NC(c2ccccc2[N+](=O)[O-])c2ccc3ccc(C)nc3c2O)n1 (stereo unspecified)
IC50 [1]: 10.7 µM

Cc1ccnc(NC(c2ccccc2[N+](=O)[O-])c2ccc3ccc(C)nc3c2O)c1 (stereo unspecified)
IC50 [1]: 0.9 µM

Cc1ccnc(NC(c2ccccn2)c2ccc3cccnc3c2O)c1 (stereo unspecified)
IC50 [1]: 13.4 µM

Cc1ccnc(NC(c2ccccn2)c2ccc3ccc(C)nc3c2O)c1 (stereo unspecified)
IC50 [1]: 2.1 µM

Cc1ccnc(NC(c2cccc([N+](=O)[O-])c2)c2ccc3cccnc3c2O)c1 (stereo unspecified)
IC50 [1]: 4.6 µM

Cc1ccnc(NC(c2cccc([N+](=O)[O-])c2)c2ccc3ccc(C)nc3c2O)c1 (stereo unspecified)
IC50 [1]: 1.1 µM

Cc1ccc2ccc(C(Nc3ccccn3)c3cccc(OCc4ccccc4)c3)c(O)c2n1 (stereo unspecified)
IC50 [1]: 1.4 µM

Cc1cccc(NC(c2cccc(OCc3ccccc3)c2)c2ccc3ccc(C)nc3c2O)n1 (stereo unspecified)
IC50 [1]: 3.5 µM

COc1cccc(C(Nc2cc(C)ccn2)c2ccc3ccc(C)nc3c2O)c1 (stereo unspecified)
IC50 [1]: 2 µM

Cc1ccnc(NC(c2ccc(Cl)c(Cl)c2)c2ccc3cccnc3c2O)c1 (stereo unspecified)
IC50 [1]: 1.5 µM

Cc1ccnc(NC(c2ccc(Cl)c(Cl)c2)c2ccc3ccc(C)nc3c2O)c1 (stereo unspecified)
IC50 [1]: 1.2 µM

COc1ccc(C(Nc2ccccn2)c2ccc3cccnc3c2O)cc1OC (stereo unspecified)
IC50 [1]: 6.2 µM

COc1ccc(C(Nc2ccccn2)c2ccc3ccc(C)nc3c2O)cc1OC (stereo unspecified)
IC50 [1]: 3 µM

Oc1c(C(Nc2ccccn2)c2ccc(F)cc2)ccc2cccnc12 (stereo unspecified)
IC50 [1]: 7.1 µM

Cc1ccc2ccc(C(Nc3ccccn3)c3ccc(F)cc3)c(O)c2n1 (stereo unspecified)
IC50 [1]: 2.8 µM

Cc1ccc(C(Nc2ccccn2)c2ccc3ccc(C)nc3c2O)cc1 (stereo unspecified)
IC50 [1]: 2.1 µM

CC(=O)NC(c1ccc(C)cc1)c1ccc2cccnc2c1O (stereo unspecified)
IC50 [1]: > 100 µM

CC(=O)NC(c1ccc(N(C)C)cc1)c1ccc2cccnc2c1O (stereo unspecified)
IC50 [1]: > 100 µM

CN(C)c1ccc(C(NC(=O)Cc2ccccc2)c2ccc3cccnc3c2O)cc1 (stereo unspecified)
IC50 [1]: 7.1 µM

Cc1ccnc(NC(c2ccc(N(C)C)cc2)c2ccc3cccnc3c2O)c1 (stereo unspecified)
IC50 [1]: 3.5 µM

Cc1ccnc(NC(c2ccc(N(C)C)cc2)c2ccc3ccc(C)nc3c2O)c1 (stereo unspecified)
IC50 [1]: 2.5 µM

Cc1cccc(NC(c2ccc(N(C)C)cc2)c2ccc3ccc(C)nc3c2O)n1 (stereo unspecified)
IC50 [1]: 4.5 µM

Cc1ccnc(NC(c2ccc([N+](=O)[O-])cc2)c2ccc3ccc(C)nc3c2O)c1 (stereo unspecified)
Drug metabolism [2]: 0.047 µM/min/mg
Stability [11]: 92.2%
Stability [3]: 98.5%
t1/2 [4]: 109 h
solubility thermodynamic at 24 h [6]: 997 µM (≈ 399 µg/mL)
IC50 [1]: 1 µM
t1/2 [7]: 1.93 h
Drug metabolism [8]: 0.271 µM/min/mg
t1/2 [9]: 42 h
t1/2 [10]: 0.338 h

COc1ccc(C(Nc2ccccn2)c2ccc3cccnc3c2O)cc1 (stereo unspecified)
Drug metabolism [2]: 0.242 µM/min/mg
Stability [11]: 53.4%
Stability [3]: 42.2%
t1/2 [4]: 5 h
solubility thermodynamic at 24 h [6]: 102 µM (≈ 36.5 µg/mL)
IC50 [1]: 5.6 µM
t1/2 [7]: 0.378 h
Drug metabolism [8]: 0.487 µM/min/mg
t1/2 [9]: 6.1 h
t1/2 [10]: 0.188 h

COc1ccc(C(Nc2ccccn2)c2ccc3ccc(C)nc3c2O)cc1 (stereo unspecified)
Drug metabolism [2]: 0.324 µM/min/mg
Stability [11]: 66.2%
Stability [3]: 86.6%
t1/2 [4]: 5 h
solubility thermodynamic at 24 h [6]: 76.7 µM (≈ 28.5 µg/mL)
IC50 [1]: 1.9 µM
t1/2 [7]: 0.283 h
Drug metabolism [8]: 0.627 µM/min/mg
t1/2 [9]: 10.7 h
t1/2 [10]: 0.147 h

Cc1ccc2ccc(C(Nc3ccccn3)c3ccc(C)s3)c(O)c2n1 (stereo unspecified)
IC50 [1]: 2 µM

Oc1c(C(Nc2ccccc2Cl)c2ccccn2)ccc2cccnc12 (stereo unspecified)
IC50 [1]: 5.6 µM

Oc1c(C(Nc2ccccc2Cl)c2cccnc2)ccc2cccnc12 (stereo unspecified)
IC50 [1]: 1.9 µM

CCOC(=O)c1ccc(NC(c2ccccn2)c2ccc3cccnc3c2O)cc1 (stereo unspecified)
IC50 [1]: 5.1 µM

CCOC(=O)c1ccc(NC(c2cccnc2)c2ccc3cccnc3c2O)cc1 (stereo unspecified)
IC50 [1]: 2.9 µM

COC(=O)c1cccc(NC(c2ccccn2)c2ccc3cccnc3c2O)c1 (stereo unspecified)
IC50 [1]: 7.8 µM

COC(=O)c1cccc(NC(c2cccnc2)c2ccc3cccnc3c2O)c1 (stereo unspecified)
IC50 [1]: 4.2 µM

CCCOC(=O)c1ccc(NC(c2ccccn2)c2ccc3cccnc3c2O)cc1 (stereo unspecified)
IC50 [1]: 5.6 µM

CCCOC(=O)c1ccc(NC(c2cccnc2)c2ccc3cccnc3c2O)cc1 (stereo unspecified)
IC50 [1]: 3 µM

COc1ccc(C)cc1NC(c1ccccn1)c1ccc2cccnc2c1O (stereo unspecified)
IC50 [1]: 5.1 µM

COc1ccc(C)cc1NC(c1cccnc1)c1ccc2cccnc2c1O (stereo unspecified)
IC50 [1]: 4.4 µM

Cc1cc(Cl)ccc1NC(c1ccccn1)c1ccc2cccnc2c1O (stereo unspecified)
IC50 [1]: 5.2 µM

Cc1cc(Cl)ccc1NC(c1cccnc1)c1ccc2cccnc2c1O (stereo unspecified)
IC50 [1]: 2.3 µM

Cc1cccc(NC(c2ccccn2)c2ccc3cccnc3c2O)c1 (stereo unspecified)
IC50 [1]: 16.7 µM

Cc1cccc(NC(c2cccnc2)c2ccc3cccnc3c2O)c1 (stereo unspecified)
IC50 [1]: 6.7 µM

Oc1c(CNc2ccccn2)ccc2cccnc12
Drug metabolism [2]: 0.203 µM/min/mg
Stability [11]: 96.1%
Stability [3]: 76.3%
t1/2 [4]: 12.9 h
solubility thermodynamic at 24 h [6]: 1140 µM (≈ 287 µg/mL)
IC50 [1]: 26.7 µM
t1/2 [7]: 0.452 h
Drug metabolism [8]: 0.149 µM/min/mg
t1/2 [9]: 14.2 h
t1/2 [10]: 0.613 h

Cc1ccc2c(Cl)cc(I)c(O)c2n1
IC50 [1]: 14.1 µM

Cc1ccnc(NC(c2ccc([N+](=O)[O-])cc2)c2ccc3cccnc3c2O)c1 (stereo unspecified)
Drug metabolism [2]: 0.215 µM/min/mg
Stability [11]: 90.9%
Stability [3]: 100%
t1/2 [4]: 51.1 h
solubility thermodynamic at 24 h [6]: 1050 µM (≈ 405 µg/mL)
IC50 [1]: 4.3 µM
t1/2 [7]: 0.425 h
Drug metabolism [8]: 0.13 µM/min/mg
t1/2 [9]: 24.4 h
t1/2 [10]: 0.703 h

CCC(=O)NC(c1ccc(OC)c(OC)c1)c1ccc2cccnc2c1O (stereo unspecified)
IC50 [1]: > 100 µM

COc1cccc(C(Nc2cc(C)ccn2)c2ccc3cccnc3c2O)c1 (stereo unspecified)
IC50 [1]: 3.3 µM

CCC(=O)NC(c1ccc(N(C)C)cc1)c1ccc2cccnc2c1O (stereo unspecified)
IC50 [1]: > 100 µM

CCC(=O)NC(c1ccccc1Cl)c1ccc2cccnc2c1O (stereo unspecified)
IC50 [1]: > 100 µM

Cc1ccc2cccc(O)c2n1 [8-HYDROXY QUINALDINE]
IC50 [1]: > 30 µM

Oc1c(Cl)cc(Cl)c2cccnc12 [CHLOROXINE]
Drug metabolism [2]: 0.112 µM/min/mg
Stability [11]: 100%
Stability [3]: 100%
t1/2 [4]: 67.7 h
solubility [5]: 0.532 µM (≈ 0.114 µg/mL)
solubility thermodynamic at 24 h [6]: 326 µM (≈ 69.8 µg/mL)
IC50 [1]: 11.5 µM
t1/2 [7]: 0.815 h
Drug metabolism [8]: 0.1 µM/min/mg
t1/2 [9]: 18.6 h
t1/2 [10]: 0.917 h

Cc1ccc2c(Cl)cc(Cl)c(O)c2n1 [CHLORQUINALDOL]
Drug metabolism [2]: 0.19 µM/min/mg
Stability [11]: 92.2%
Stability [3]: 96.9%
t1/2 [4]: 115 h
solubility thermodynamic at 24 h [6]: 1100 µM (≈ 250 µg/mL)
IC50 [1]: 10.1 µM
t1/2 [7]: 0.48 h
Drug metabolism [8]: 0.142 µM/min/mg
t1/2 [9]: 24.5 h
t1/2 [10]: 0.643 h

Oc1c(I)cc(Cl)c2cccnc12 [CLIOQUINOL]
Drug metabolism [2]: 0.086 µM/min/mg
t1/2 [12]: 11 h
concentration [13]: 13 µM
Stability [11]: 100%
Stability [3]: 83.9%
t1/2 [4]: 136 h
solubility thermodynamic at 24 h [6]: 38.1 µM (≈ 11.6 µg/mL)
IC50 [1]: 20.3 µM
t1/2 [7]: 1.06 h
Drug metabolism [8]: 0.071 µM/min/mg
t1/2 [9]: 42.4 h
t1/2 [10]: 1.28 h

Oc1cccc2cccnc12 [OXYQUINOLINE]
IC50 [1]: > 30 µM
